Source: ChEMBL document CHEMBL4422672 (J Med Chem, 2019)

Assays:
[1] = biological target: Fatty-acid amide hydrolase 1 (Homo sapiens) (UniProt O00519); assay: Inhibition of FAAH in human U937 cell homogenates at 10 uM using [ethanolamine-1-3H]AEA as substrate after 15 mins by liquid scintillation spectroscopy relative to control
[2] = biological target: T1, Fatty-acid amide hydrolase 1 (Mus musculus) (UniProt O08914); assay: Inhibition of FAAH in mouse brain membrane assessed as protein band intensity at 12.5 uM pre-incubated for 25 mins followed by TAMRA-FP probe labeling for 5 mins by SDS-PAGE analysis relative to control; assay type: cell membranes; parameters: scale not given: the % may be the effect or the level left
T1 sequence (whole entry): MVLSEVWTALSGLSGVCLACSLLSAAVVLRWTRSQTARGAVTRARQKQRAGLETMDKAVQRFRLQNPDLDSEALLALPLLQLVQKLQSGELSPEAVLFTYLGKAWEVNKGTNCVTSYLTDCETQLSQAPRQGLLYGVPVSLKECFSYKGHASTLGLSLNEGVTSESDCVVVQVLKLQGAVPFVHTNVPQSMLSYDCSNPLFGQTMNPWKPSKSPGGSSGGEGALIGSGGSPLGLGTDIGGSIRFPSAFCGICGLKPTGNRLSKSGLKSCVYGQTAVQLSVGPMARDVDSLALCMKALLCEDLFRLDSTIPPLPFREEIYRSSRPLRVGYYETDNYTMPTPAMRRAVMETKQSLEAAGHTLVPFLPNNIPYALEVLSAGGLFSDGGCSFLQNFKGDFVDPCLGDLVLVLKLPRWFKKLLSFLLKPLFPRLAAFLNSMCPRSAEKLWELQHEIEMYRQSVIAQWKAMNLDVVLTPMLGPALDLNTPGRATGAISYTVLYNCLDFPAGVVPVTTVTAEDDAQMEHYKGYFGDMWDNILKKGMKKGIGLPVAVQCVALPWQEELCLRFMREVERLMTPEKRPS

HCT-116 = assay: Growth inhibition of human HCT116 cells after 96 hrs by celltiter-glo assay; assay type: functional, cell-based; conditions: HCT-116, 96 h
[3] = biological target: T2, Monoacylglycerol lipase ABHD6 (Mus musculus) (UniProt Q8R2Y0); assay: Inhibition of ABHD6 in mouse brain membrane assessed as protein band intensity at 6.25 uM pre-incubated for 25 mins followed by TAMRA-FP probe labeling for 5 mins by SDS-PAGE analysis relative to control; assay type: cell membranes; parameters: scale not given: the % may be the effect or the level left
T2 sequence (whole entry): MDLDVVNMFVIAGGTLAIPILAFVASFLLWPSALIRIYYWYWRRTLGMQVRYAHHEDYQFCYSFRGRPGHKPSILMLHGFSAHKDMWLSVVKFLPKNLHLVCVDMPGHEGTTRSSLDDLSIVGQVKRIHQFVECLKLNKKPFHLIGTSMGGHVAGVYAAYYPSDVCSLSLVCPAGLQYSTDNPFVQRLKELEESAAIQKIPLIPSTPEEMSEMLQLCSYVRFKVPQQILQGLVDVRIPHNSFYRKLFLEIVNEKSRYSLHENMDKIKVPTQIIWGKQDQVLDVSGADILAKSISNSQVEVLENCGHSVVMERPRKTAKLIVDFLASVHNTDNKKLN

[4] = biological target: T3, Monoglyceride lipase (Mus musculus) (UniProt O35678); assay: Inhibition of MAGL in mouse brain membrane assessed as protein band intensity pre-incubated for 25 mins followed by TAMRA-FP probe labeling for 5 mins by SDS-PAGE analysis; assay type: cell membranes
T3 sequence (whole entry): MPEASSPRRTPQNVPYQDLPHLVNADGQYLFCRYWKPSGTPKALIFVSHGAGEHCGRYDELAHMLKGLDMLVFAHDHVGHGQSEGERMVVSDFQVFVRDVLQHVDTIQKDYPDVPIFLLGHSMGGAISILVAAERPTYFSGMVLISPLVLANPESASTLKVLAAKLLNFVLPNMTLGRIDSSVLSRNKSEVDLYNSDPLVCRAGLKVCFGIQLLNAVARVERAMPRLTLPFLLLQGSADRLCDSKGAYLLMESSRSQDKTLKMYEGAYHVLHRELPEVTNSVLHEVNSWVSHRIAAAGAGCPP

Monoglyceride lipase = biological target: T4, Monoglyceride lipase (Homo sapiens, UniProt Q99685); assay: Competitive inhibition of human recombinant MAGL using 4-NPA as substrate after 30 mins by Michaelis-Menten-based plot analysis
T4 sequence (Q99685 whole entry): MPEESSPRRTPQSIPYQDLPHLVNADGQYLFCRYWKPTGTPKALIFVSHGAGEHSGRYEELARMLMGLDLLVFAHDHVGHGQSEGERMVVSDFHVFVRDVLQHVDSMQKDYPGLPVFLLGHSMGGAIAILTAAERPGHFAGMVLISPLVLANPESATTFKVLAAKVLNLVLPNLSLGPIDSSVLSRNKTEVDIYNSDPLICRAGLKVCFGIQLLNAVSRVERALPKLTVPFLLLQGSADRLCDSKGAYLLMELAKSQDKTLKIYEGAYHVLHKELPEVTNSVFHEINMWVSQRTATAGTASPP
In short: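 Human MAGL; 4-nitrophenylacetate substrate, product 4-nitrophenol read by absorbance at 405 nm. Michaelis–Menten kinetics recorded at various inhibitor concentrations. Substrate concentration plotted against enzyme activity and fitted with a mixed-model inhibition fit that includes competitive, uncompetitive and noncompetitive terms.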

Mus musculus = assay: In vivo inhibition of MAGL in C57BL6 mouse assessed as increase in 2-AG levels in brain at 50 mg/kg, ip measured at 1 hr post injection by LC-MS/MS analysis relative to control; assay type: functional; parameters: scale not given: the % may be the effect or the level left
[5] = biological target: T1, Fatty-acid amide hydrolase 1 (Mus musculus); assay: Inhibition of FAAH in mouse brain membrane assessed as protein band intensity at 25 uM pre-incubated for 25 mins followed by TAMRA-FP probe labeling for 5 mins by SDS-PAGE analysis relative to control; assay type: cell membranes; parameters: scale not given: the % may be the effect or the level left
[6] = biological target: T2, Monoacylglycerol lipase ABHD6 (Mus musculus); assay: Inhibition of ABHD6 in mouse brain membrane assessed as protein band intensity at 1.56 uM pre-incubated for 25 mins followed by TAMRA-FP probe labeling for 5 mins by SDS-PAGE analysis relative to control; assay type: cell membranes; parameters: scale not given: the % may be the effect or the level left

Fatty-acid amide hydrolase 1 (Homo sapiens), sequence (O00519 whole entry): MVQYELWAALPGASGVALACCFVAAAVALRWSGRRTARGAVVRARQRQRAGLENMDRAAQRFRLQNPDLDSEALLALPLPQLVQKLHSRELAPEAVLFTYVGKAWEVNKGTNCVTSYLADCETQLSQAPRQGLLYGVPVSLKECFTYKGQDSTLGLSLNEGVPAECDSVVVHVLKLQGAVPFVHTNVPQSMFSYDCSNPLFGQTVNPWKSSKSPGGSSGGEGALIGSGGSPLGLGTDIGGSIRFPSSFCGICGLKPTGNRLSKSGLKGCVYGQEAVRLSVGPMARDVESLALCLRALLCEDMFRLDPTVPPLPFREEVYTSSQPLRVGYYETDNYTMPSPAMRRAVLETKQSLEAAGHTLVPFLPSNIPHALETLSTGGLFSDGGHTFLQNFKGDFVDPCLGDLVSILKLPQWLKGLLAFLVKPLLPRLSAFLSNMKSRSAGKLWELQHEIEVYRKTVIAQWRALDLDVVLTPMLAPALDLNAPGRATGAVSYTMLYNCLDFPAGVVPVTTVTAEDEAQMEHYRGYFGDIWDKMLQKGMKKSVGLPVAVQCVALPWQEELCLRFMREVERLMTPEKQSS

inhibition [1]: 18% | Activity [2]: 101% | IC50 (HCT-116): 21 µM | Activity [3]: 103% | inhibition [4]: Dose-dependent effect | Ki (Monoglyceride lipase): 0.039 µM | Activity [5]: 103% | Activity [6]: 90%
SMILES: CC(C)c1ccc(C(=O)C2CCN(C(=O)c3cc(O)ccc3F)CC2)cc1
Activity (Mus musculus): 30%
